XBP1 UPR activ = activators of adaptive XBP1 UPR arm, primary screen, cell-based, CHO-XBP1 luciferase reporter, luminescence, uHTS | AID 463104, 2010 | activation, % at 20 µM | IRE1-XBP1 UPR activation; percent of tunicamycin response, DMSO as zero | 0.33% of 330,000 active;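 active means versus positive control, 20 µM dose yields 30% or more activation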
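incubation = overnight seeding at 37 °C, 6 h compound treatment at 37 °C | assay system = CHO-XBP1 cells stably carrying IRE1-XBP1-driven luciferase reporter | input = 1000 cells per well | detection = luciferase luminescence | dosing = single point, 20 µM final compound, 1% DMSO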
Jurkat NFkB inh = inhibitors of induced NF-kB luciferase reporter, primary screen, TCR NF-kB activation inhibitor project, cell-based, luminescence, uHTS. 0.53% of 330,000 active. inhibition, % at 4 µM. Jurkat, PMA/ionomycin-induced NF-kB luciferase reporter; in the data active means inhibition above about 50%
UPR CHOP act = activators of apoptotic CHOP UPR arm, primary screen, cell-based, CHO-CHOP luciferase reporter, luminescence, uHTS | UPR activation; percent of tunicamycin response over DMSO baseline | activation, % at 10 µM | 0.34% of 330,000 active | AID 449763, 2010;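 active means at 10 µM dose, activation of 40% or more, normalized to positive control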
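System: CHO-CHOP luciferase reporter cell line; amount: 500 cells/well; buffer or medium: F12 medium containing 10% fetal bovine serum; incubation: 6 h compound exposure at 37 °C after overnight seeding; measured by: luciferase luminescence after 10 min with Steady-Glo reagent; evaluation: % reporter activation, DMSO baseline versus tunicamycin full activation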
697 NFkB inh = inhibitors of PMA/ionomycin-induced NF-kB reporter, 697 cells, primary screen, B-cell NF-kB inhibitor project, cell-based, luminescence, uHTS. 697 B-cell NF-kB luciferase reporter, 16 h. inhibition, % at 4 µM. 0.33% of 330,000 active; in the data active means inhibition above about 35%
CRFR2-BP antag = antagonists of CRF-BP/CRF-R2 complex, primary screen, cell-based, HEK293, calcium dye fluorescence, uHTS; AID 588475, 2011; inhibition, % at 11.8 µM; CRF-induced calcium fluorescence; 0.59% of 350,000 active;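 active means inhibition of the ligand-induced calcium signal above about 50% at the single tested concentration, limit read from the data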
Numbers stand for hits. In the library only some 1.8% were active in any assay of this set; here they are far more common.

How did CCN(CC)CCN=C(C)c1c(O)n(-c2ccccc2OC)c(=O)[nH]c1=O do in these assays?
XBP1 UPR activ: inactive; Jurkat NFkB inh: inactive; UPR CHOP act: inactive; 697 NFkB inh: inactive; CRFR2-BP antag: 87

Results for COc1ccc(CN(CCc2c[nH]c3ccccc23)Cc2ccc(OC)cc2)cc1 ?
CRFR2-BP antag: 63

What do the screens show for `CCCCC1(CCCC)C(=O)NC(=Nc2cccc(C)c2)NC1=O`?
XBP1 UPR activ: inactive; Jurkat NFkB inh: inactive; UPR CHOP act: inactive; 697 NFkB inh: inactive; CRFR2-BP antag: 55

How did CCOC(=O)c1cccc(C2=C(CNC(=O)c3ccc([N+](=O)[O-])cc3)[C@H]3CC[C@@H](C2)N3Cc2ccccc2)c1 do in these assays?
CRFR2-BP antag: inactive

Results for CCOC(=O)Cn1cc([N+](=O)[O-])nc1[N+](=O)[O-] ?
XBP1 UPR activ: inactive; Jurkat NFkB inh: inactive; UPR CHOP act: inactive; 697 NFkB inh: inactive; CRFR2-BP antag: inactive

Results for COc1ccc(Cn2c(O)c(/C=N/NC(=O)c3ccncc3)c(=O)[nH]c2=O)cc1 ?
XBP1 UPR activ: inactive; Jurkat NFkB inh: inactive; UPR CHOP act: inactive; 697 NFkB inh: inactive; CRFR2-BP antag: inactive

Results for O=P(/C(=N/O)N1CCOCC1)(N1CCOCC1)N1CCOCC1 ?
XBP1 UPR activ: inactive; Jurkat NFkB inh: inactive; UPR CHOP act: inactive; 697 NFkB inh: inactive; CRFR2-BP antag: 55

How did Cc1ncc([N+](=O)[O-])n1CCOC(N)=O do in these assays?
XBP1 UPR activ: inactive; Jurkat NFkB inh: inactive; UPR CHOP act: inactive; 697 NFkB inh: inactive; CRFR2-BP antag: 67

How did Cc1cccc(N2C(=O)NC(=O)/C(=C\c3ccc(N4CCOCC4)cc3)C2=O)c1 do in these assays?
XBP1 UPR activ: inactive; Jurkat NFkB inh: inactive; UPR CHOP act: inactive; 697 NFkB inh: inactive; CRFR2-BP antag: 72

Results for COc1cccc(CNCCc2c[nH]c3ccccc23)c1 ?
XBP1 UPR activ: inactive; Jurkat NFkB inh: inactive; UPR CHOP act: inactive; 697 NFkB inh: inactive; CRFR2-BP antag: inactive

How did Oc1c(Cl)c(Cl)c(Cl)c(Cl)c1Cl do in these assays?
XBP1 UPR activ: inactive; Jurkat NFkB inh: inactive; UPR CHOP act: inactive; 697 NFkB inh: inactive; CRFR2-BP antag: 54

How did O=C1NC(=O)N(CCNc2ncc(C(F)(F)F)cc2Cl)C(=O)C1/C=N/OCc1c(F)cccc1Cl (centres undefined) do in these assays?
XBP1 UPR activ: inactive; Jurkat NFkB inh: inactive; UPR CHOP act: inactive; 697 NFkB inh: inactive; CRFR2-BP antag: 62

How did COC(=O)C12OCC34C(CC5C(C)=C(O)C(=O)CC5(C)C3C(O)C1O)OC(=O)C(OC(=O)/C=C(\C)C(C)C)C24 (centres undefined) do in these assays?
CRFR2-BP antag: inactive

What do the screens show for `Cc1cccc(N2C(=O)NC(=O)/C(=C/c3ccc(N4CCOCC4)cc3)C2=O)c1`?
XBP1 UPR activ: inactive; Jurkat NFkB inh: inactive; UPR CHOP act: inactive; 697 NFkB inh: inactive; CRFR2-BP antag: inactive

How did CN(c1ccccc1)P(=O)(N1CC1)N1CC1 do in these assays?
CRFR2-BP antag: 54

Results for Cc1cc(C(=O)Nc2ccc3c(c2)OCCO3)nn1C(C)(C)C ?
XBP1 UPR activ: inactive; Jurkat NFkB inh: inactive; UPR CHOP act: inactive; 697 NFkB inh: inactive; CRFR2-BP antag: 82

What do the screens show for `Oc1cc(Cl)ccc1Oc1ccc(Cl)cc1Cl`?
XBP1 UPR activ: inactive; Jurkat NFkB inh: inactive; UPR CHOP act: inactive; 697 NFkB inh: inactive; CRFR2-BP antag: inactive

Results for CCC(C)C1N=C(c2ccccc2)c2cc(Cl)ccc2N(CC(=O)NCc2ccco2)C1=O (centres undefined) ?
XBP1 UPR activ: inactive; Jurkat NFkB inh: inactive; UPR CHOP act: inactive; 697 NFkB inh: inactive; CRFR2-BP antag: 55

Results for Nc1c(Br)cc2c3c(cccc13)-c1ccccc1-2 ?
CRFR2-BP antag: inactive

What do the screens show for `Clc1cnc(Oc2ccc(Oc3ncc(Cl)cc3Cl)cc2)c(Cl)c1`?
XBP1 UPR activ: inactive; Jurkat NFkB inh: inactive; UPR CHOP act: inactive; 697 NFkB inh: inactive; CRFR2-BP antag: 72

Results for Cc1nc2ccccc2c(=O)n1-c1ccc(-c2ccccc2)cc1 ?
XBP1 UPR activ: inactive; Jurkat NFkB inh: inactive; UPR CHOP act: inactive; 697 NFkB inh: inactive; CRFR2-BP antag: inactive

What do the screens show for `CCCCCCC(=O)c1c(O)n(-c2ccccc2OC)c(=O)[nH]c1=O` (tested in a mixture with another compound)?
XBP1 UPR activ: inactive; Jurkat NFkB inh: inactive; UPR CHOP act: inactive; 697 NFkB inh: inactive; CRFR2-BP antag: inactive

What do the screens show for `CC(=O)Nc1cc(C(=O)N2CCC3(CC2)OCCO3)ccc1S(=O)(=O)c1ccc(C)cc1`?
XBP1 UPR activ: inactive; Jurkat NFkB inh: inactive; UPR CHOP act: inactive; 697 NFkB inh: inactive; CRFR2-BP antag: 98

How did C[C@H]1CN([C@@H](C)CO)C(=O)CCCn2nncc2CO[C@H]1CN(C)C(=O)Oc1ccc2ccccc2c1 do in these assays?
CRFR2-BP antag: inactive

Results for O=S(=O)(c1cccc2ccccc12)N1Cc2ccccc2-n2nncc2C1 ?
CRFR2-BP antag: inactive

What do the screens show for `O=c1c2ccccc2nc(N2CCCC2)n1-c1ccc(Cl)cc1`?
XBP1 UPR activ: inactive; Jurkat NFkB inh: inactive; UPR CHOP act: inactive; 697 NFkB inh: inactive; CRFR2-BP antag: 64

What do the screens show for `C[C@@H]1CN([C@@H](C)CO)C(=O)CCCn2cc(nn2)CO[C@H]1CN(C)C(=O)Oc1ccc2ccccc2c1`?
CRFR2-BP antag: inactive

How did COc1ccc(Cn2c(O)c(/C=N/NC(=O)c3ccccc3)c(=O)[nH]c2=O)cc1 do in these assays?
XBP1 UPR activ: inactive; Jurkat NFkB inh: inactive; UPR CHOP act: inactive; 697 NFkB inh: inactive; CRFR2-BP antag: 55

What do the screens show for `CCCC1(CCC)C(=O)NC(=Nc2ccccc2)NC1=O`?
XBP1 UPR activ: inactive; Jurkat NFkB inh: inactive; UPR CHOP act: inactive; 697 NFkB inh: inactive; CRFR2-BP antag: inactive

How did Nc1cc(Cl)c2nonc2c1[N+](=O)[O-] do in these assays?
CRFR2-BP antag: 58

What do the screens show for `COC(=O)C1=C(c2ccc(OCc3ccccc3)cc2)C[C@@H]2CC[C@H]1N2C(=O)NCCc1ccc(F)cc1`?
CRFR2-BP antag: inactive

What do the screens show for `O=C(CCl)Nc1nccs1`?
XBP1 UPR activ: inactive; Jurkat NFkB inh: inactive; UPR CHOP act: inactive; 697 NFkB inh: inactive; CRFR2-BP antag: 62

What do the screens show for `Cc1ccc(NC(=O)CN2C(=O)CN=C(c3ccccc3)c3cc(Cl)ccc32)cc1`?
XBP1 UPR activ: inactive; Jurkat NFkB inh: inactive; UPR CHOP act: inactive; 697 NFkB inh: inactive; CRFR2-BP antag: inactive

How did CNC1(c2ccc(F)cc2)CCCCC1 do in these assays?
CRFR2-BP antag: 88

Results for Cc1cc(C)cc(N2C(=O)NC(=O)/C(=C\c3cccn3-c3ccc(Cl)cc3)C2=O)c1 ?
XBP1 UPR activ: inactive; Jurkat NFkB inh: inactive; UPR CHOP act: 271; 697 NFkB inh: inactive; CRFR2-BP antag: inactive

Screens (PubChem)
